Screening results as filed in PubChem BioAssay.
Compounds with a hit are over-represented: about 3.1% of the library has one in this group of screens.
Hep lipid drop – modulators of hepatic lipid droplet formation | AML12 mouse hepatocytes, oleate lipid droplets, BODIPY imaging | inhibition, % at 6.5 µM | hit rate 0.4% among 240,000;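 active means lipid droplet intensity inhibited by at least 50%, with more than 500 cells counted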
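Assay system: AML12 hepatocytes (mouse); Probe or stimulus: oleic acid at 100 µM to induce lipid droplet formation; Dosing: compound at 6.5 µM only; Schedule: compound with oleate, overnight; Detection: fluorescence imaging, 20x objective, two fields per well; Measure: % inhibition of lipid droplet signal.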
V-ATPase pHluor – yeast V-ATPase proton transport regulation by pHLuorin; S. cerevisiae, pHLuorin cytosolic pH fluorescence; response, % at 10 µM; hit rate 0.37% among 350,000; in the data active means response mostly above about 7.3%, no sharp cut-off; inactive means mostly below about 5.4%; further: actives read high
ADAM17 inh – inhibitors of human ADAM17; P78536; recombinant ADAM17, EDANS/DABCYL FRET peptide cleavage; inhibition, % at 6.95 µM; hit rate 0.83% among 370,000; AID 720648;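 active means inhibition above the mean of compounds lying between control limits plus 3 SD, set per campaign, cut at about 8.5% in these data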;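 further: 0% = DMSO-only wells as the low control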
Target sequence (P78536 215-824 limits assumed): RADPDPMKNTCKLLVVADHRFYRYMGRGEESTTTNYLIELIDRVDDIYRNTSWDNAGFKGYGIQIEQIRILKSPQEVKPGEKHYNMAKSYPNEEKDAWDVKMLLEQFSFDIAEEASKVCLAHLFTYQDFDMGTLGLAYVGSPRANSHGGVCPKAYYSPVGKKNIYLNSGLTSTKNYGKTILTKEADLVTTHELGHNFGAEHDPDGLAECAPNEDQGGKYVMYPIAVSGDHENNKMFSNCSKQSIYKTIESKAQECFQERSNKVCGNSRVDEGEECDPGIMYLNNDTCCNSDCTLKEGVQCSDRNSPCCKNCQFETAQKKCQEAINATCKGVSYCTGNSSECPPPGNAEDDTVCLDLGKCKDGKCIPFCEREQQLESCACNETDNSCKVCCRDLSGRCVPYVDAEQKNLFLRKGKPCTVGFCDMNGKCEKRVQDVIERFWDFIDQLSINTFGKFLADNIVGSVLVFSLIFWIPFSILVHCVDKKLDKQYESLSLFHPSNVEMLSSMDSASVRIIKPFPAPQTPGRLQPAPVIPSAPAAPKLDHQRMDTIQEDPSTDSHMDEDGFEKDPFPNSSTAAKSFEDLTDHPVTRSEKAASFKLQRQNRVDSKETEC
ADAM10 inh – inhibitors of human ADAM10 | recombinant ADAM10, EDANS/DABCYL FRET peptide cleavage, 3 h | hit rate 0.62% among 370,000 | O14672 | inhibition, % at 7 µM | AID 720582;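 active means inhibition above a per-campaign cutoff equal to the mean of compounds falling between control-based bounds plus 3 SD, cut at about 20% in these data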;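 further: 0% = DMSO wells while the 100% control is not disclosed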
aDG glyco up – alpha-DG glycosylation activation; hit rate 0.22% among 360,000; activation, % at 10 µM; Pro5-aDG cells, alpha-DG glycosylation AlphaScreen (IIH6); 0% Pro5, 100% B10-LARGE cell signal;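 active means activation of at least 8% versus controls, or a plate z-score of at least 8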;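 further: Pro5 are CHO cells carrying HIG-tagged alpha-DG that lacks glycosylation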
MPTP inh – permeability transition pore inhibition | isolated mouse mitochondria, Ca2+ swelling absorbance, 30 min | inhibition, % at 10 µM | hit rate 1.4% among 360,000;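 active means inhibition of 50% or more, scaled per plate between neutral and stimulator controls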;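 further: 0% = DMSO wells given calcium and 100% = 1 mM EGTA wells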
aDG glyco conf – confirmation of alpha dystroglycan glycosylation activators; shares compounds with aDG glyco up; Pro5-aDG cells, alpha-DG glycosylation, IIH6 AlphaLISA; scaled to LARGE-overexpressing B10 cells as 100%; activation, % at 10 µM (by protocol); hit rate 17% among 600;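 active means activation of at least 7% in one or more replicates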;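 further: cells exposed to compound for two days before detection; 0% = DMSO-treated Pro5 cells and 100% = DMSO-treated B10-LARGE cells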
* hit, by the source's call; x = not tested or not shown.

SMILES | Hep lipid drop | V-ATPase pHluor | ADAM17 inh | ADAM10 inh | aDG glyco up | MPTP inh | aDG glyco conf
COc1ccc(-c2c(-c3ccc(O)cc3O)n[nH]c2C(F)(F)F)cc1 | 1 | -9 | 3 | 14 | 0 | 4 | x
Cc1cc(C)n(-c2nc(NCCCN(C)C)c3c4c(sc3n2)CCCC4)n1 | -2 | 1 | -18 | -31 | 2.7* | -4 | 11*
Cc1ccc(NC(=O)c2cncc(Br)c2)c([N+](=O)[O-])c1 | -10 | -3 | 7 | -2 | 45* | 0 | -1
COc1ccc(NC(=O)Nc2nc(C(N)CC(C)C)cs2)cc1 (stereo unspecified) | x | x | -3 | -3 | 1 | 2 | x
O=C(COc1ccc(Br)cc1Br)NC(=O)NC1CCCC1 | -1 | -1 | 4 | 11 | 0 | 3 | x
O=C1C2C3CCC(C3)C2C(=O)N1c1ccc(OS(=O)(=O)c2ccccc2)cc1 (stereo unspecified) | 10 | 0 | 0 | 3 | 2.8* | 4 | -1
NC(=O)NOCc1cccc(Cl)c1 | 16 | 1 | -1 | 0 | 0 | 3 | x
Cc1ccc(-c2nnn(CC(=O)Nc3ccc(S(=O)(=O)N4CCC(C)CC4)cc3)n2)cc1 | x | -3 | 6 | 7 | 0 | 20 | x
COc1ccc(C2=Nc3ccccc3NC(=O)C2N(C(=O)c2cnc(C)cn2)c2ccc(N3CCOCC3)cc2)cc1 (stereo unspecified) | x | x | -2 | -4 | 0 | 0 | x
CC(C)Oc1cc(F)ccc1-c1cc(C(=O)Nc2ccc(C(C)C)cc2)[nH]n1 | x | x | 4 | 4 | 12* | 2 | 0
COc1ccc(CC(=O)N/N=C/c2cccnc2)cc1OC | -15 | 6 | -6 | 6 | 6.5* | -1 | -1
O=C(Nc1c(F)cc(F)cc1Br)c1cc(-c2ccccc2)on1 | -16 | 6 | 0 | 1 | 0 | 1 | x
Cc1c(C(=O)N(Cc2ccc(Cl)cc2)C2CCS(=O)(=O)C2)oc2ccccc12 (stereo unspecified) | -7 | -6 | 2 | 5 | 2.3* | 3 | -1
O=C(N/C(=C/c1ccc(Br)cc1)C(=O)N1CCOCC1)c1ccco1 | 0 | 3 | -6 | -10 | 0 | 0 | x
COC(=O)[C@]12C[C@H](CC(=O)N3CCC(c4ccccc4)CC3)C(=O)N(CCC3=CCCCC3)C1=C[C@H](C(C)C)O[C@@H]2C1CC1 | x | x | -3 | -1 | x | x | x
CC(C)Cn1c(N)c(C(=O)CSc2ncccn2)c(=O)n(C)c1=O | x | 4 | -1 | -9 | 0 | 0 | x
CCn1c(O)c(N=NC(=O)CNc2cccc(C)c2)c2ccccc21 | -4 | -2 | -12 | 0 | 0 | 2 | x
C/C(=N/NC(=O)C(O)(c1ccccc1)c1ccccc1)c1ccc([N+](=O)[O-])o1 | 13 | 1 | 2 | -2 | 8.2* | 3 | 3.7*
O=C(COC(=O)c1ccc(S(=O)(=O)N2CCOCC2)cc1)Nc1nc(-c2ccccc2)cs1 | 7 | 0 | -2 | -2 | 6.2* | 2 | 0
CC(=O)N1c2ccccc2S(=O)(=O)c2c1ccc1ccccc21 | x | 1 | -7 | -27 | 13* | 0 | 0
C=CCn1c(COc2ccc(Cl)cc2)nnc1SCC(=O)c1ccc(-c2ccccc2)cc1 | x | x | 3 | 1 | x | x | x
CN(CC(=O)Nc1cccc(F)c1)C(=O)c1ccc(N2C(=O)c3ccccc3C2=O)cc1 | x | -1 | -2 | -12 | 5.1* | 0 | -1
Cc1cc(-c2nn(-c3ccccc3)cc2/C=C2\SC(N)=NC2=O)ccc1OC(C)C | 23 | 6 | 0 | 1 | 6.0* | 3 | -1
CCOc1ccc(OCC)c(NC(=O)CSc2nc3cccnc3n2C)c1 | 0 | 0 | -3 | 1 | 1 | 9 | x
O=C(Nc1cc(Cl)ccc1-n1cncn1)c1ccc([N+](=O)[O-])s1 | -35 | 2 | x | x | 12* | 0 | 3.8*
SMILES | Hep lipid drop | V-ATPase pHluor | ADAM17 inh | ADAM10 inh | aDG glyco up | MPTP inh | aDG glyco conf
CC1CCCN(S(=O)(=O)c2ccc(C(=O)Nc3sc4c(c3C(N)=O)CCN(C)C4)cc2)C1 (stereo unspecified) | 12 | -7 | -1 | 5 | 48* | 1 | 3.7*
CCOc1ccc(OCCCC(=O)NC2=NCCS2)cc1 | 4 | 5 | -4 | -5 | 0 | -1 | x
C=CCn1c(COc2ccccc2)nnc1SCC(=O)Nc1ccc(S(=O)(=O)Nc2cc(C)nc(C)n2)cc1 | x | x | 1 | -3 | x | x | x
COCCNC(=S)N/N=C(\C)c1ccc(O)cc1 | -2 | 8 | -7 | -7 | 7.4* | 0 | 0
O=C(NCCN1CCOCC1)c1ccc(Cl)c(S(=O)(=O)N2CCCCCC2)c1 | x | 2 | 0 | -10 | 4.7* | 0 | -1
O=C(Cc1ccccc1)NCC(=O)N/N=C/c1ccc([N+](=O)[O-])s1 | -3 | 2 | -5 | 1 | 2 | 0 | x
COC(=O)c1[nH]c(C)c(/C(O)=C2\C(=O)C(=O)N(CCN(C)C)C2c2cccs2)c1C (stereo unspecified) | x | -1 | -1 | 6 | 0 | 1 | x
CC(C)NC(=S)N/N=C1\CCCCC1C1CCCCC1 (stereo unspecified) | -6 | -3 | 2 | 2 | 7.2* | 4 | 0
O=[N+]([O-])c1cc(-c2nc(-c3ccncc3)no2)cc([N+](=O)[O-])c1 | 0 | 2 | 1 | 5 | 8.7* | 2 | 2
CCn1c(=N)n(CC(=O)c2ccc(Cl)c(Cl)c2)c2ccccc21 | -23 | -3 | 0 | -13 | 8.0* | 0 | 9.1*
O=C(CNC(=O)c1ccccc1)N/N=C/c1ccc([N+](=O)[O-])s1 | 6 | -1 | 1 | 11 | 12* | -1 | 5.5*
O=C1CCCc2nc3c(cc21)C(O)Oc1c-3ccc2ccccc12 (stereo unspecified) | 25 | -2 | -9 | -25 | 0 | 4 | x
Cn1cccc1C(=O)N1CCN(S(=O)(=O)c2cccc3ccccc23)CC1 | x | x | 1 | 8 | x | x | x
Cc1ccc(C)c(N2CCN(C(=O)Nc3ccc4c(c3)N(C)C(=O)CS4)CC2)c1 | -2 | -1 | 6 | 6 | 6.7* | 35 | 0
CCC1Nc2ncnc(N3CCc4ccccc4C3)c2N(Cc2ccc(Cl)cc2)C1=O (stereo unspecified) | x | -1 | -1 | -5 | 16* | 1 | 1
COc1cc(NC(=O)c2c(F)c(F)c(F)c(F)c2F)c(OC)cc1Cl | -22 | -1 | 2 | 6 | 7.7* | 4 | 0
Cc1cc(NCc2ccccn2)n2ncc(-c3ccc(Cl)cc3)c2n1 | x | 2 | -27 | -58 | 3.0* | -2 | 4.6*
Cn1c(=O)c2c(nc(NCc3ccco3)n2CCc2ccccc2)n(C)c1=O | x | -3 | -5 | 8 | 0 | 16 | x
COc1ccc(CCNC(=O)c2cc3c(C)nn(-c4ccccc4)c3s2)cc1OC | x | x | 7 | 12 | x | x | x
Fc1ccc(NC(=S)Nc2ccccc2Cl)cc1 | 20 | -2 | -2 | 1 | 0 | 10 | x
CC(C)N(C(N)=NC(=O)OCc1ccccc1)C(C)C | x | x | -1 | -1 | x | x | x
Cc1cc(C)cc(NC(=O)OC2CCC23CCCCC3)c1 (stereo unspecified) | x | x | 2 | 7 | x | x | x
CCN1CCc2c(sc(NC(=O)c3ccc(S(=O)(=O)N4CCOCC4)cc3)c2C(N)=O)C1 | 7 | -4 | -1 | -6 | 88* | 0 | 3
